Measured values published in ChEMBL document CHEMBL1121627, “Structure--activity relationships in a series of novel 3,4-dihydro-4-oxopyrimido[4,5-b]quinoline-2-carboxylic acid antiallergy agents” (1980).
Active and inactive are the calls of the source.

Experiments:
Rattus norvegicus [1] = assay: Antiallergic activity against reagin induced passive cutaneous anaphylaxis reaction in rats upon intravenous administration.; type: functional
Procedure, shortened: (§1)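 Rat passive cutaneous anaphylaxis. Just before challenge, controls for antihistamine, antiserotonin or nonspecific blockade are given intradermally: 60 µg histamine dihydrochloride and 0.5 µg serotonin-creatinine sulfate. Challenge is iv, 5 mg egg albumin with 2.5 mg Evan's Blue, given immediately after iv drug or 5 min after oral drug. Site scores are summed per group of 5 or 7 and expressed as % inhibition versus control. ED50 is taken from a by-eye dose-response curve, or from least-squares regression when n is larger.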

Rattus norvegicus [2] = assay: Antiallergic activity against reagin induced passive cutaneous anaphylaxis reaction in rats upon peroral administration.; type: functional; settings: po; procedure, shortened: as §1
Rattus norvegicus [3] = assay: The compound was evaluated for antiallergic activity against reagin induced passive cutaneous anaphylaxis reaction in rats upon peroral administration; at this dose the compound tested was found inactive; type: functional; settings: po; procedure, shortened: as §1
Rattus norvegicus [4] = assay: The compound was evaluated for antiallergic activity against reagin induced passive cutaneous anaphylaxis reaction in rats upon peroral administration, pH dependent, more active when administered in solution of pH>/=10; type: functional; settings: po; procedure, shortened: as §1
Rattus norvegicus [5] = assay: The compound was evaluated for antiallergic activity against reagin induced passive cutaneous anaphylaxis reaction in rats upon peroral administration, at this dose the compound tested was found inactive, and is highly active at the same dose if ad ministered in solution of pH >/=10; type: functional; settings: po; procedure, shortened: as §1
Rattus norvegicus [6] = assay: The compound was evaluated for antiallergic activity against reagin induced passive cutaneous anaphylaxis reaction in rats upon peroral administration; highest dose at which the compound was tested and found inactive; type: functional; settings: po; procedure, shortened: as §1
Rattus norvegicus [7] = assay: The compound was evaluated for antiallergic activity against reagin induced passive cutaneous anaphylaxis reaction in rats upon peroral administration. at this dose the compound tested was found inactive; type: functional; settings: po; procedure, shortened: as §1
Rattus norvegicus [8] = assay: The compound was evaluated for antiallergic activity against reagin induced passive cutaneous anaphylaxis reaction in rats upon peroral administration, the dose at which the compound was tested and found inactive; type: functional; settings: po; procedure, shortened: as §1
Rattus norvegicus [9] = assay: Inhibition of plasma histamine release induced by antigen challenge in rats assively sensitized with homologus antisera at an iv dose of 0.1 mg/kg; type: functional
Cavia porcellus = assay: Bronchoconstrictive effect of histamine aerosol in conscious guinea pigs at an iv dose of 30 mg/kg; Bronchoconstrictive effect is unaltered; type: functional, organism-based; parameters: dose 30 mg/kg

| SMILES | ED50 (Rattus norvegicus [1]) [mg/kg] | ED50 (Rattus norvegicus [2]) [mg/kg] | other results |
| --- | --- | --- | --- |
| CCOC(=O)c1nc(O)c2cc3cc(Sc4ccc(OC)cc4)ccc3nc2n1 | 3 | 30 |  |
| COc1cc2cc3c(O)nc(C(=O)[O-])nc3nc2cc1OC.[Na+] | 0.005 | 10 |  |
| CCOC(=O)c1nc(O)c2cc3cc(OCC)c(OCc4ccccc4)cc3nc2n1 | 0.9 |  | ED50 (Rattus norvegicus [3]): > 30 mg/kg |
| COc1cc2cc3c(O)nc(C(F)(F)F)nc3nc2cc1OC | > 10 |  |  |
| CCOC(=O)c1nc(O)c2cc3ccc(F)cc3nc2n1 | 0.3 | 30 |  |
| CCOC(=O)c1nc(O)c2cc3cc4c(cc3nc2n1)OCCO4 | 1 |  |  |
| COc1cc2cc3c(O)nc(C(=O)OCCO)nc3nc2cc1OC | < 0.03 | 10 |  |
| CCOC(=O)c1nc(O)c2cc3cc(O)ccc3nc2n1 | 0.7 |  | ED50 (Rattus norvegicus [4]): 10 mg/kg |
| O=C(O)c1nc(O)c2cc3cc(O)ccc3nc2n1 | 0.01 |  | ED50 (Rattus norvegicus [5]): > 10 mg/kg |
| CCNC(=O)c1nc(O)c2cc3cc(OC)c(OC)cc3nc2n1 | 3 |  |  |
| CNC(=O)c1nc(O)c2cc3cc(OC)c(OC)cc3nc2n1 | 3 |  |  |
| CCOC(=O)c1nc(O)c2cc3cc(OCc4ccccc4)c(OC)cc3nc2n1 | 3 |  | ED50 (Rattus norvegicus [3]): > 10 mg/kg |
| CCOC(=O)c1nc(O)c2cc3cc(OC(C)=O)c(OC)cc3nc2n1 | 0.007 |  | ED50 (Rattus norvegicus [4]): 10 mg/kg |
| CCOC(=O)c1nc(O)c2cc3c(Cl)cccc3nc2n1 | 0.2 | 30 |  |
| COc1cc2cc3c(O)nc(C(=O)NO)nc3nc2cc1OC | < 3 |  | ED50 (Rattus norvegicus [6]): > 60 mg/kg |
| COc1cc2cc3c(O)ncnc3nc2cc1OC | 3 |  |  |
| CCOC(=O)CNC(=O)c1nc(O)c2cc3cc(OC)c(OC)cc3nc2n1 | 6 |  |  |
| CCOC(=O)c1nc(O)c2cc3ccc(OC)c(OC)c3nc2n1 | 0.2 | 60 |  |
| CCOC(=O)c1nc(O)c2c(-c3ccccc3)c3ccccc3nc2n1 | 0.3 | 10 |  |

| SMILES | ED50 (Rattus norvegicus [1]) [mg/kg] | ED50 (Rattus norvegicus [2]) [mg/kg] | other results |
| --- | --- | --- | --- |
| CCCCOC(=O)c1nc(O)c2cc3cc(O)c(OC)cc3nc2n1 | 0.008 |  | ED50 (Rattus norvegicus [4]): 10 mg/kg |
| CCOC(=O)c1nc(O)c2cc3cc(OC)c(O)cc3nc2n1 | 1 |  | ED50 (Rattus norvegicus [5]): > 3 mg/kg |
| CCOC(=O)c1nc(O)c2cc3cc(SC)ccc3nc2n1 | 0.1 | 8 |  |
| CCc1nc(O)c2cc3cc(OC)c(OC)cc3nc2n1 | 3 |  | ED50 (Rattus norvegicus [6]): > 60 mg/kg |
| O=C(O)c1nc2nc3ccccc3cc2c(=O)[nH]1 | 0.2 | 25 |  |
| NC(=O)c1nc(O)c2cc3ccccc3nc2n1 | 1.3 | 60 |  |
| CCOC(=O)c1nc(O)c2cc3cc(OC)c(OC)c(OC)c3nc2n1 | 0.8 | 10 |  |
| CCOC(=O)c1nc(O)c2cc3cc([S+](C)[O-])ccc3nc2n1 (centres undefined) | 0.2 | 30 |  |
| CCOC(=O)c1nc(O)c2cc3cc(OC)c(OCc4ccccc4)cc3nc2n1 | 0.8 |  | ED50 (Rattus norvegicus [7]): > 30 mg/kg |
| COc1cc2cc3c(O)nc(C(N)=O)nc3nc2cc1OC | 3 | 30 |  |
| CCOC(=O)c1nc(O)c2cc3cc4c(cc3nc2n1)OCO4 | 0.5 | 30 |  |
| CCCCOc1cc2nc3nc(C(=O)OCC)nc(O)c3cc2cc1OCC | 0.3 | 5 |  |
| CCOC(=O)c1nc(O)c2cc3cc(Cl)ccc3nc2n1 | 0.4 | 30 |  |
| COc1cc2cc3c(=O)[nH]c(=O)[nH]c3nc2cc1OC | 3 |  |  |
| CCOC(=O)c1nc2nc3cc(OC)c(OC)cc3cc2c(=O)n1C | 0.8 |  | ED50 (Rattus norvegicus [8]): > 30 mg/kg |
| CCOC(=O)c1nc(O)c2cc3cc(OC)c(OCC)cc3nc2n1 | 0.007 | 2 |  |
| CCOC(=O)c1nc(O)c2cc3cc(OC)cc(OC)c3nc2n1 | 0.5 | 30 |  |
| COc1cc2cc3c(O)nc(C)nc3nc2cc1OC | 0.4 | 1 |  |
| CCOC(=O)c1nc(O)c2cc3cc(F)ccc3nc2n1 | 0.3 | 30 |  |

| SMILES | ED50 (Rattus norvegicus [1]) [mg/kg] | ED50 (Rattus norvegicus [2]) [mg/kg] | other results |
| --- | --- | --- | --- |
| CCOC(=O)Cn1c(C(=O)OCC)nc2nc3cc(OC)c(OC)cc3cc2c1=O | 3 |  |  |
| CCOC(=O)c1nc(O)c2cc3cc(O)c(OC)cc3nc2n1 | 0.001 |  | ED50 (Rattus norvegicus [5]): > 10 mg/kg |
| COc1cc2cc3c(O)nc(C(C)=O)nc3nc2cc1OC | 2 |  | ED50 (Rattus norvegicus [6]): > 10 mg/kg |
| CCNC(=O)c1nc(O)c2cc3ccccc3nc2n1 | 3 |  |  |
| CCOC(=O)c1nc(O)c2cc3ccccc3nc2n1 | 0.1 | 3 |  |
| CCOC(=O)c1nc(O)c2cc3cc(OCC)c(OCC)cc3nc2n1 | 0.01 | 1 |  |
| CCCCOC(=O)c1nc(O)c2cc3cc(OC)c(OC)cc3nc2n1 | 0.003 | 10 |  |
| CCOC(=O)c1nc(O)c2cc3cc(OC)ccc3nc2n1 | 0.03 | 20 |  |
| CCOC(=O)c1nc(O)c2cc3c(OC)ccc(OC)c3nc2n1 | 0.6 | 30 |  |
| COc1cc2nc3nc(C(=O)O)nc(O)c3cc2cc1O | < 0.01 |  | ED50 (Rattus norvegicus [5]): > 3 mg/kg |
| CCOC(=O)c1nc(O)c2cc3cc(OCC)c(OC)cc3nc2n1 | 0.002 | 0.3 |  |
| CCOC(=O)c1nc(O)c2cc3ccc(OC)cc3nc2n1 | 0.8 | 10 |  |
| CCOC(=O)c1nc(O)c2cc3cc(OCc4ccccc4)ccc3nc2n1 | 0.9 | 10 |  |
| CCOC(=O)CCCn1c(C(=O)OCC)nc2nc3cc(OC)c(OC)cc3cc2c1=O | 0.1 |  | ED50 (Rattus norvegicus [8]): > 10 mg/kg |
| COc1cc2cc3c(O)nc(-c4ccccc4)nc3nc2cc1OC | 3 |  |  |
| O=C([O-])c1cc(=O)c2c(OCC(O)COc3cccc4oc(C(=O)[O-])cc(=O)c34)cccc2o1.[Na+].[Na+] [CROMOLYN SODIUM] | 0.8 |  | ED50 (Rattus norvegicus [8]): > 300 mg/kg |
| CCOC(=O)c1nc(=O)c2cc3cc(OC)c(OC)cc3nc2[nH]1 [PIROLATE] | 0.007 | 1 | inhibition in vivo at 0.1 mg/kg (Rattus norvegicus [9]): 92%; Activity (Cavia porcellus): inactive |
| CCCCOC(=O)c1nc(O)c2cc3ccccc3nc2n1 | 0.06 | 30 |  |
